From ChEMBL document CHEMBL4261538, “Synthesis and molecular docking studies of xanthone attached amino acids as potential antimicrobial and anti-inflammatory agents” (Medchemcomm, 2017)
Values after ≈ are worked out from the molar mass of the structure shown.

Tests used:
Bacillus subtilis [1] = assay: Antibacterial activity against Bacillus subtilis at 50 ug/ml incubated for 24 hrs by agar well diffusion method; type: functional; settings: read-out: DIZ
In short: (§1)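 Bacteria grown in nutrient broth at 37 °C for 24 h, then subcultured at room temperature. Compounds dissolved in DMSO at 5 mg mL⁻¹ and 5–20 µL added to 6 mm wells, giving 25, 50, 75, 100 µg per well. Gentamicin was the positive control and DMSO the negative control. Plates held at 37 °C for 24 h, then inhibition zone diameter (mm) measured. Values are means of three determinations.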

Aspergillus niger [2] = assay: Antifungal activity against Aspergillus niger at 25 ug/ml incubated for 48 hrs by agar well diffusion method; type: functional; settings: read-out: DIZ
In short: (§2)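 Compounds dissolved in DMSO at 5 mg mL⁻¹ and 5–20 µL added to 6 mm wells, giving 25, 50, 75, 100 µg per well. Bavistin was the positive control and DMSO the negative control. Plates incubated at 28 °C for 48 h, then inhibition zone diameter (mm) measured. Values are means of three determinations.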

Escherichia coli [3] = assay: Antibacterial activity against Escherichia coli at 75 ug/ml incubated for 24 hrs by agar well diffusion method; type: functional; settings: read-out: DIZ; in short: as §1
Staphylococcus aureus [4] = assay: Antibacterial activity against Staphylococcus aureus at 75 ug/ml incubated for 24 hrs by agar well diffusion method; type: functional; settings: read-out: DIZ; in short: as §1
Candida albicans [5] = assay: Antifungal activity against Candida albicans incubated for 48 to 72 hrs by microdilution method; type: functional
In short: (§3)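 Sabouraud agar plates inoculated with fungal suspension at 10⁵ CFU mL⁻¹ plus serially diluted compounds and bavistin reference, both in DMSO. Incubated at 25 °C for 48–72 h. MIC is the lowest concentration completely inhibiting growth. Values are means of three determinations.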

Escherichia coli [6] = assay: Antibacterial activity against Escherichia coli at 100 ug/ml incubated for 24 hrs by agar well diffusion method; type: functional; settings: read-out: DIZ; in short: as §1
Fusarium oxysporum [7] = assay: Antifungal activity against Fusarium oxysporum at 25 ug/ml incubated for 48 hrs by agar well diffusion method; type: functional; settings: read-out: DIZ; in short: as §2
Klebsiella pneumoniae [8] = assay: Antibacterial activity against Klebsiella pneumoniae at 50 ug/ml incubated for 24 hrs by agar well diffusion method; type: functional; settings: read-out: DIZ; in short: as §1
Candida albicans [9] = assay: Antifungal activity against Candida albicans at 25 ug/ml incubated for 48 hrs by agar well diffusion method; type: functional; settings: read-out: DIZ; in short: as §2
Bacillus subtilis [10] = assay: Antibacterial activity against Bacillus subtilis at 75 ug/ml incubated for 24 hrs by agar well diffusion method; type: functional; settings: read-out: DIZ; in short: as §1
Staphylococcus aureus [11] = assay: Antibacterial activity against Staphylococcus aureus incubated for 24 hrs by microdilution method; type: functional
Klebsiella pneumoniae [12] = assay: Antibacterial activity against Klebsiella pneumoniae at 100 ug/ml incubated for 24 hrs by agar well diffusion method; type: functional; settings: read-out: DIZ; in short: as §1
Klebsiella pneumoniae [13] = assay: Antibacterial activity against Klebsiella pneumoniae at 75 ug/ml incubated for 24 hrs by agar well diffusion method; type: functional; settings: read-out: DIZ; in short: as §1
Candida albicans [14] = assay: Antifungal activity against Candida albicans at 100 ug/ml incubated for 48 hrs by agar well diffusion method; type: functional; settings: read-out: DIZ; in short: as §2
Fusarium oxysporum [15] = assay: Antifungal activity against Fusarium oxysporum at 75 ug/ml incubated for 48 hrs by agar well diffusion method; type: functional; settings: read-out: DIZ; in short: as §2
Staphylococcus aureus [16] = assay: Antibacterial activity against Staphylococcus aureus at 100 ug/ml incubated for 24 hrs by agar well diffusion method; type: functional; settings: read-out: DIZ; in short: as §1
Candida albicans [17] = assay: Antifungal activity against Candida albicans at 50 ug/ml incubated for 48 hrs by agar well diffusion method; type: functional; settings: read-out: DIZ; in short: as §2
Erythrocyte = assay: Anti-inflammatory activity in human RBC assessed as inhibition of hypotonic solution-induced hemolysis after 10 mins by spectrophotometric method; type: functional, cell-based
In short: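 Human blood (heparinized) washed with 0.9% saline, packed cells made into a 40% v/v stock in isotonic phosphate buffer (154 mM NaCl, 10 mM sodium phosphate, pH 7.4). Stock RBC mixed with hypotonic buffer (50 mM NaCl, 10 mM phosphate, pH 7.4) plus sample at 20–100 µg mL⁻¹.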

Fusarium oxysporum [18] = assay: Antifungal activity against Fusarium oxysporum at 50 ug/ml incubated for 48 hrs by agar well diffusion method; type: functional; settings: read-out: DIZ; in short: as §2
Escherichia coli [19] = assay: Antibacterial activity against Escherichia coli at 25 ug/ml incubated for 24 hrs by agar well diffusion method; type: functional; settings: read-out: DIZ; in short: as §1
Aspergillus niger [20] = assay: Antifungal activity against Aspergillus niger incubated for 48 to 72 hrs by microdilution method; type: functional; in short: as §3
Aspergillus niger [21] = assay: Antifungal activity against Aspergillus niger at 100 ug/ml incubated for 48 hrs by agar well diffusion method; type: functional; settings: read-out: DIZ; in short: as §2
Klebsiella pneumoniae [22] = assay: Antibacterial activity against Klebsiella pneumoniae at 25 ug/ml incubated for 24 hrs by agar well diffusion method; type: functional; settings: read-out: DIZ; in short: as §1
Bacillus subtilis [23] = assay: Antibacterial activity against Bacillus subtilis at 100 ug/ml incubated for 24 hrs by agar well diffusion method; type: functional; settings: read-out: DIZ; in short: as §1
Bacillus subtilis [24] = assay: Antibacterial activity against Bacillus subtilis incubated for 24 hrs by microdilution method; type: functional
Staphylococcus aureus [25] = assay: Antibacterial activity against Staphylococcus aureus at 25 ug/ml incubated for 24 hrs by agar well diffusion method; type: functional; settings: read-out: DIZ; in short: as §1
Escherichia coli [26] = assay: Antibacterial activity against Escherichia coli at 50 ug/ml incubated for 24 hrs by agar well diffusion method; type: functional; settings: read-out: DIZ; in short: as §1
Aspergillus niger [27] = assay: Antifungal activity against Aspergillus niger at 50 ug/ml incubated for 48 hrs by agar well diffusion method; type: functional; settings: read-out: DIZ; in short: as §2
Candida albicans [28] = assay: Antifungal activity against Candida albicans at 75 ug/ml incubated for 48 hrs by agar well diffusion method; type: functional; settings: read-out: DIZ; in short: as §2
Klebsiella pneumoniae [29] = assay: Antibacterial activity against Klebsiella pneumoniae incubated for 24 hrs by microdilution method; type: functional
Fusarium oxysporum [30] = assay: Antifungal activity against Fusarium oxysporum at 100 ug/ml incubated for 48 hrs by agar well diffusion method; type: functional; settings: read-out: DIZ; in short: as §2
Bacillus subtilis [31] = assay: Antibacterial activity against Bacillus subtilis at 25 ug/ml incubated for 24 hrs by agar well diffusion method; type: functional; settings: read-out: DIZ; in short: as §1
Escherichia coli [32] = assay: Antibacterial activity against Escherichia coli incubated for 24 hrs by microdilution method; type: functional
Aspergillus niger [33] = assay: Antifungal activity against Aspergillus niger at 75 ug/ml incubated for 48 hrs by agar well diffusion method; type: functional; settings: read-out: DIZ; in short: as §2
Fusarium oxysporum [34] = assay: Antifungal activity against Fusarium oxysporum incubated for 48 to 72 hrs by microdilution method; type: functional; in short: as §3
Staphylococcus aureus [35] = assay: Antibacterial activity against Staphylococcus aureus at 50 ug/ml incubated for 24 hrs by agar well diffusion method; type: functional; settings: read-out: DIZ; in short: as §1

SMILES | zone of inhibition at 50 µg/mL (Bacillus subtilis [1]) | zone of inhibition at 25 µg/mL (Aspergillus niger [2]) | zone of inhibition at 75 µg/mL (Escherichia coli [3]) | zone of inhibition at 75 µg/mL (Staphylococcus aureus [4]) | zone of inhibition at 100 µg/mL (Escherichia coli [6]) | zone of inhibition at 25 µg/mL (Fusarium oxysporum [7]) | zone of inhibition at 50 µg/mL (Klebsiella pneumoniae [8]) | zone of inhibition at 25 µg/mL (Candida albicans [9]) | zone of inhibition at 75 µg/mL (Bacillus subtilis [10]) | zone of inhibition at 100 µg/mL (Klebsiella pneumoniae [12]) | zone of inhibition at 75 µg/mL (Klebsiella pneumoniae [13]) | zone of inhibition at 100 µg/mL (Candida albicans [14]) | zone of inhibition at 75 µg/mL (Fusarium oxysporum [15]) | zone of inhibition at 50 µg/mL (Candida albicans [17]) | zone of inhibition at 50 µg/mL (Fusarium oxysporum [18]) | zone of inhibition at 100 µg/mL (Aspergillus niger [21]) | zone of inhibition at 50 µg/mL (Aspergillus niger [27]) | zone of inhibition at 75 µg/mL (Candida albicans [28]) | zone of inhibition at 100 µg/mL (Fusarium oxysporum [30]) | zone of inhibition at 75 µg/mL (Aspergillus niger [33]) | other results
Cl.N[C@@H](Cc1ccccc1)C(=O)Oc1ccc2c(=O)c3ccccc3oc2c1 | 27 mm | 20 mm | 34 mm | 34 mm | 37 mm | 20 mm | 29 mm | 24 mm | 34 mm | 40 mm | 34 mm | 40 mm | 30 mm | 28 mm | 25 mm | 41 mm | 30 mm | 34 mm | 36 mm | 36 mm | MIC (Candida albicans [5]): 28 µg/mL; MIC (Staphylococcus aureus [11]): 22 µg/mL; zone of inhibition at 100 µg/mL (Staphylococcus aureus [16]): 38 mm; IC50 (Erythrocyte): 38 µg/mL; zone of inhibition at 25 µg/mL (Escherichia coli [19]): 20 mm; MIC (Aspergillus niger [20]): 26 µg/mL; zone of inhibition at 25 µg/mL (Klebsiella pneumoniae [22]): 23 mm; zone of inhibition at 100 µg/mL (Bacillus subtilis [23]): 38 mm; MIC (Bacillus subtilis [24]): 22 µg/mL; zone of inhibition at 25 µg/mL (Staphylococcus aureus [25]): 22 mm; zone of inhibition at 50 µg/mL (Escherichia coli [26]): 27 mm; MIC (Klebsiella pneumoniae [29]): 24 µg/mL; zone of inhibition at 25 µg/mL (Bacillus subtilis [31]): 22 mm; MIC (Escherichia coli [32]): 22 µg/mL; MIC (Fusarium oxysporum [34]): 26 µg/mL; zone of inhibition at 50 µg/mL (Staphylococcus aureus [35]): 27 mm
COC(=O)Nc1nc2ccccc2[nH]1 [CARBENDAZIM] |  | 20 mm |  |  |  | 22 mm |  | 19 mm |  |  |  | 32 mm | 33 mm | 24 mm | 27 mm | 36 mm | 27 mm | 29 mm | 36 mm | 33 mm | MIC (Candida albicans [5]): 28 µg/mL (≈ 146 µM); MIC (Aspergillus niger [20]): 27 µg/mL (≈ 141 µM); MIC (Fusarium oxysporum [34]): 27 µg/mL (≈ 141 µM)
CC(C)C[C@H](N)C(=O)Oc1ccc2c(=O)c3ccccc3oc2c1.Cl | 19 mm | 10 mm | 20 mm | 15 mm | 24 mm | 9 mm | 16 mm | 10 mm | 24 mm | 26 mm | 22 mm | 21 mm | 17 mm | 15 mm | 13 mm | 22 mm | 14 mm | 19 mm | 19 mm | 19 mm | zone of inhibition at 100 µg/mL (Staphylococcus aureus [16]): 21 mm; IC50 (Erythrocyte): 70 µg/mL; zone of inhibition at 25 µg/mL (Escherichia coli [19]): 8 mm; zone of inhibition at 25 µg/mL (Klebsiella pneumoniae [22]): 10 mm; zone of inhibition at 100 µg/mL (Bacillus subtilis [23]): 29 mm; zone of inhibition at 25 µg/mL (Staphylococcus aureus [25]): 9 mm; zone of inhibition at 50 µg/mL (Escherichia coli [26]): 14 mm; zone of inhibition at 25 µg/mL (Bacillus subtilis [31]): 13 mm; zone of inhibition at 50 µg/mL (Staphylococcus aureus [35]): 12 mm
CC(C)[C@H](NC(=O)OC(C)(C)C)C(=O)Oc1ccc2c(=O)c3ccccc3oc2c1 | 13 mm | 7 mm | 18 mm | 17 mm | 20 mm | 9 mm | 11 mm | 10 mm | 19 mm | 24 mm | 19 mm | 21 mm | 20 mm | 13 mm | 14 mm | 20 mm | 13 mm | 15 mm | 23 mm | 16 mm | zone of inhibition at 100 µg/mL (Staphylococcus aureus [16]): 22 mm; IC50 (Erythrocyte): 76 µg/mL (≈ 185 µM); zone of inhibition at 25 µg/mL (Escherichia coli [19]): 8 mm; zone of inhibition at 25 µg/mL (Klebsiella pneumoniae [22]): 5 mm; zone of inhibition at 100 µg/mL (Bacillus subtilis [23]): 22 mm; zone of inhibition at 25 µg/mL (Staphylococcus aureus [25]): 10 mm; zone of inhibition at 50 µg/mL (Escherichia coli [26]): 13 mm; zone of inhibition at 25 µg/mL (Bacillus subtilis [31]): 7 mm; zone of inhibition at 50 µg/mL (Staphylococcus aureus [35]): 13 mm
